Key:
Format in all cases: functional
[1] = system: HCC 2998; assay: Growth inhibition of human HCC2998 cells
[2] = system: HCT-116; assay: Growth inhibition of human HCT116 cells
[3] = system: KM12; assay: Growth inhibition of human KM12 cells
[4] = system: SW-620; assay: Growth inhibition of human SW620 cells
[5] = system: SF-295; assay: Growth inhibition of human SF295 cells
[6] = system: SNB-19; assay: Growth inhibition of human SNB19 cells
[7] = system: U-251; assay: Growth inhibition of human U251 cells
[8] = system: LOX IMVI; assay: Growth inhibition of human LOXIMVI cells
[9] = system: Malme-3M; assay: Growth inhibition of human MALME-3M cells
[10] = system: M14; assay: Growth inhibition of human M14 cells
[11] = system: MDA-MB-435; assay: Growth inhibition of human MDA-MB-435 cells
[12] = system: OVCAR-8; assay: Growth inhibition of human OVCAR8 cells
[13] = system: NCI/ADR-RES; assay: Growth inhibition of human NCI/ADR-RES cells
[14] = system: A498; assay: Growth inhibition of human A498 cells
[15] = system: CAKI-1; assay: Growth inhibition of human Caki1 cells
[16] = system: SN12C; assay: Growth inhibition of human SN12C cells
[17] = system: TK-10; assay: Growth inhibition of human TK10 cells
[18] = system: UO-31; assay: Growth inhibition of human UO31 cells
[19] = system: PC-3; assay: Growth inhibition of human PC3 cells
[20] = system: DU-145; assay: Growth inhibition of human DU145 cells
[21] = system: MDA-MB-231; assay: Growth inhibition of human MDA-MB-231 cells
[22] = system: MDA-MB-468; assay: Growth inhibition of human MDA-MB-468 cells
[23] = system: MOLT-4; assay: Growth inhibition of human MOLT4 cells assessed tumor cell growth at 10^-5 M; parameters: scale not given: the % may be the effect or the level left
In short: (§1)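 NCI 60-human-tumor-cell-line panel screen. Each compound was tested at a single concentration of 10^-5 M, and percent growth of tumor cells was recorded for each cell line. Growth inhibition was expressed from these percent-growth values.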

[24] = system: A549; assay: Growth inhibition of human A549 cells assessed tumor cell growth at 10^-5 M; parameters: scale not given: the % may be the effect or the level left; in short: as §1
[25] = system: EKVX; assay: Growth inhibition of human EKVX cells assessed tumor cell growth at 10^-5 M; parameters: scale not given: the % may be the effect or the level left; in short: as §1
[26] = system: HOP-62; assay: Growth inhibition of human HOP62 cells assessed tumor cell growth at 10^-5 M; parameters: scale not given: the % may be the effect or the level left; in short: as §1
[27] = system: HOP-92; assay: Growth inhibition of human HOP92 cells assessed tumor cell growth at 10^-5 M; parameters: scale not given: the % may be the effect or the level left; in short: as §1
[28] = system: NCI-H460; assay: Growth inhibition of human NCI-H460 cells assessed tumor cell growth at 10^-5 M; parameters: scale not given: the % may be the effect or the level left; in short: as §1
[29] = system: HCT-116; assay: Growth inhibition of human HCT116 cells assessed tumor cell growth at 10^-5 M; parameters: scale not given: the % may be the effect or the level left; in short: as §1
[30] = system: HCT-15; assay: Growth inhibition of human HCT15 cells assessed tumor cell growth at 10^-5 M; parameters: scale not given: the % may be the effect or the level left; in short: as §1
[31] = system: KM12; assay: Growth inhibition of human KM12 cells assessed tumor cell growth at 10^-5 M; parameters: scale not given: the % may be the effect or the level left; in short: as §1
[32] = system: SF-295; assay: Growth inhibition of human SF295 cells assessed tumor cell growth at 10^-5 M; parameters: scale not given: the % may be the effect or the level left; in short: as §1
[33] = system: U-251; assay: Growth inhibition of human U251 cells assessed tumor cell growth at 10^-5 M; parameters: scale not given: the % may be the effect or the level left
In short: (§2)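 Single-dose screen at 10^-5 M across the 60 human tumor cell line panel, run to NCI standards. The value is the percent growth of each cell line in the presence of compound. Compounds active at this dose moved on to five-concentration testing (10^-4 to 10^-8 M).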

[34] = system: Malme-3M; assay: Growth inhibition of human MALME-3M cells assessed tumor cell growth at 10^-5 M; parameters: scale not given: the % may be the effect or the level left; in short: as §1
[35] = system: SK-MEL-5; assay: Growth inhibition of human SK-MEL-5 cells assessed tumor cell growth at 10^-5 M; parameters: scale not given: the % may be the effect or the level left; in short: as §1
[36] = system: UACC-257; assay: Growth inhibition of human UACC257 cells assessed tumor cell growth at 10^-5 M; parameters: scale not given: the % may be the effect or the level left; in short: as §2
[37] = system: OVCAR-3; assay: Growth inhibition of human OVCAR3 cells assessed tumor cell growth at 10^-5 M; parameters: scale not given: the % may be the effect or the level left; in short: as §1
[38] = system: SK-OV-3; assay: Growth inhibition of human SKOV3 cells assessed tumor cell growth at 10^-5 M; parameters: scale not given: the % may be the effect or the level left; in short: as §1
[39] = system: ACHN; assay: Growth inhibition of human ACHN cells assessed tumor cell growth at 10^-5 M; parameters: scale not given: the % may be the effect or the level left; in short: as §1
[40] = system: CAKI-1; assay: Growth inhibition of human Caki1 cells assessed tumor cell growth at 10^-5 M; parameters: scale not given: the % may be the effect or the level left; in short: as §1
[41] = system: RXF 393; assay: Growth inhibition of human RXF393 cells assessed tumor cell growth at 10^-5 M; parameters: scale not given: the % may be the effect or the level left; in short: as §1
[42] = system: SN12C; assay: Growth inhibition of human SN12C cells assessed tumor cell growth at 10^-5 M; parameters: scale not given: the % may be the effect or the level left; in short: as §1
[43] = system: UO-31; assay: Growth inhibition of human UO31 cells assessed tumor cell growth at 10^-5 M; parameters: scale not given: the % may be the effect or the level left; in short: as §2
[44] = system: PC-3; assay: Growth inhibition of human PC3 cells assessed tumor cell growth at 10^-5 M; parameters: scale not given: the % may be the effect or the level left; in short: as §1
[45] = system: DU-145; assay: Growth inhibition of human DU145 cells assessed tumor cell growth at 10^-5 M; parameters: scale not given: the % may be the effect or the level left; in short: as §1
[46] = system: MCF7; assay: Growth inhibition of human MCF7 cells assessed tumor cell growth at 10^-5 M; parameters: scale not given: the % may be the effect or the level left; in short: as §1
[47] = system: T47D; assay: Growth inhibition of human T47D cells assessed tumor cell growth at 10^-5 M; parameters: scale not given: the % may be the effect or the level left; in short: as §2
[48] = system: MDA-MB-468; assay: Growth inhibition of human MDA-MB-468 cells assessed tumor cell growth at 10^-5 M; parameters: scale not given: the % may be the effect or the level left; in short: as §1
[49] = system: HL-60(TB); assay: Growth inhibition of human HL-60(TB) cells
[50] = system: K562; assay: Growth inhibition of human K562 cells
[51] = Growth inhibition of human RPMI8266 cells
[52] = system: EKVX; assay: Growth inhibition of human EKVX cells
[53] = system: NCI-H460; assay: Growth inhibition of human NCI-H460 cells
[54] = system: NCI-H522; assay: Growth inhibition of human NCI-H522 cells
[55] = system: COLO 205; assay: Growth inhibition of human COLO205 cells
[56] = read-out: LC50 (the source's name)

**Q.** Which results are given for O=C1Nc2ccccc2/C1=C/c1cn(C(=O)c2c(Cl)cccc2Cl)c2ccccc12?
**A.** GI50 [1]: 6 µM; CC50 [1, 56]: 52.4 µM; GI50 [2]: 1.6 µM; CC50 [2, 56]: 6.9 µM; GI50 [3]: 1.8 µM; CC50 [3, 56]: 8.9 µM; GI50 [4]: 2.9 µM; CC50 [4, 56]: 52.4 µM; GI50 [5]: 2.2 µM; CC50 [5, 56]: 66.1 µM; GI50 [6]: 7.2 µM; CC50 [6, 56]: > 100 µM; GI50 [7]: 3.4 µM; CC50 [7, 56]: 54.9 µM; GI50 [8]: 1.6 µM; CC50 [8, 56]: 6.6 µM; GI50 [9]: 2.6 µM; CC50 [9, 56]: 58.8 µM; GI50 [10]: 2.3 µM; CC50 [10, 56]: 33.8 µM; GI50 [11]: 2.2 µM; CC50 [11, 56]: 51.2 µM; GI50 [12]: 4.1 µM; CC50 [12, 56]: > 100 µM; GI50 [13]: 3.4 µM; CC50 [13, 56]: > 100 µM; GI50 [14]: 1.2 µM; CC50 [14, 56]: 21.8 µM; GI50 [15]: 1.9 µM; CC50 [15, 56]: > 100 µM; GI50 [16]: 3.9 µM; CC50 [16, 56]: 70.7 µM; GI50 [17]: 10.4 µM; CC50 [17, 56]: > 100 µM; GI50 [18]: 1.1 µM; CC50 [18, 56]: 48.9 µM; GI50 [19]: 2.4 µM; CC50 [19, 56]: > 100 µM; GI50 [20]: 2.7 µM; CC50 [20, 56]: 46.7 µM; GI50 [21]: 3.1 µM; CC50 [21, 56]: > 100 µM; GI50 [22]: 4.4 µM; CC50 [22, 56]: 69.1 µM; Activity [23]: 43.9%; Activity [24]: 36.7%; Activity [25]: 81.4%; Activity [26]: 88.7%; Activity [27]: 49%; Activity [28]: 71.1%; Activity [29]: 26%; Activity [30]: 30.9%; Activity [31]: 54.7%; Activity [32]: 44.5%; Activity [33]: 35.8%; Activity [34]: 116.7%; Activity [35]: 63%; Activity [36]: 79.1%; Activity [37]: 43%; Activity [38]: 71.8%; Activity [39]: 43.6%; Activity [40]: 18.7%; Activity [41]: -4.1%; Activity [42]: 56%; Activity [43]: 50.7%; Activity [44]: 41.7%; Activity [45]: 59.2%; Activity [46]: 22.9%; Activity [47]: 47.7%; Activity [48]: 32.6%; GI50 [49]: 2.4 µM; CC50 [49, 56]: > 100 µM; GI50 [50]: 3.1 µM; CC50 [50, 56]: > 100 µM; GI50 [51]: 3.4 µM; CC50 [51, 56]: > 100 µM; GI50 [52]: 2.8 µM; CC50 [52, 56]: > 100 µM; GI50 [53]: 1.9 µM; CC50 [53, 56]: 7.9 µM; GI50 [54]: 4.2 µM; LC50 (concentration killing 50% of cells) [54]: 54.9 µM; GI50 [55]: 7.6 µM; LC50 [55]: 54.9 µM
